pIC50: −log10 of the molar value. The source made the active and inactive calls. No cut-off for these calls is given here.
Assays:
Estrogen receptor = target: T1, Estrogen receptor (Homo sapiens, UniProt P03372); assay: Displacement of Fluormone-tagged ES2 from human recombinant ERalpha after 2 hrs by fluorescence polarization assay
T1 sequence (P03372 whole entry): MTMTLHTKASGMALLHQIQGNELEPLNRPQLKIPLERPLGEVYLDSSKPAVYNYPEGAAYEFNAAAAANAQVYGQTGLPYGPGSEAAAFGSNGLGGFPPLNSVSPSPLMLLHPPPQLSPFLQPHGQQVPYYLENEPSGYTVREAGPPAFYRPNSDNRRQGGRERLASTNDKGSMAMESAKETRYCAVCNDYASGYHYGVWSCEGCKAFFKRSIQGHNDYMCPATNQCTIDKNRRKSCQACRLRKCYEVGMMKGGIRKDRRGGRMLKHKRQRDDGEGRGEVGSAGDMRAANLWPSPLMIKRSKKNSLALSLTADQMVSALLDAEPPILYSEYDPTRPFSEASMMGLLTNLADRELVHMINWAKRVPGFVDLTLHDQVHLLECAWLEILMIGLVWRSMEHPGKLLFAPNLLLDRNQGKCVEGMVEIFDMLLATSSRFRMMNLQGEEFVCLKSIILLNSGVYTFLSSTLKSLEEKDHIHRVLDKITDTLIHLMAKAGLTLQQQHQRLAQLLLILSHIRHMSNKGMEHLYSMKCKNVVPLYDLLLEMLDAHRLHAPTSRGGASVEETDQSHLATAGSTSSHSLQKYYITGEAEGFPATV

PBMC = assay: Cytotoxicity against human PBMC assessed as reduction in cell viability at 100 uM after 48 hrs by MTT assay; assay type: cell-based
How it was run: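 PBMCs isolated from human whole blood after RBC lysis, kept in RPMI-1640 with 10% FBS at 37 °C, 5% CO2; about 10^4 cells/well. MTT read-out as for T47D: 48 h exposure in FBS-free medium, MTT 0.5 mg/ml for 4 h, acidified DMSO, absorbance 570/620 nm, viability versus control.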

T47D [1] = assay: Antiproliferative activity against human T47D cells after 48 hrs by MTT assay
[2] = target: T2, Estrogen receptor (Homo sapiens) (UniProt P03372); assay: Displacement of Fluormone-tagged ES2 from human recombinant ERalpha up to 1000 nM after 2 hrs by fluorescence polarization assay
T2 sequence (whole entry): T1 sequence (P03372 whole entry)
How it was run: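 Fluorescence polarization competition: DMSO serial dilutions of compound mixed 1:1 with human recombinant ER-α/Fluormone complex, at least 2 h at room temperature protected from light; excitation 535 nm, emission 590 nm. Controls: buffer with 4% DMSO (maximum), oestradiol (minimum), free tracer. Percent inhibition fitted by nonlinear regression; IC50 = half displacement of bound ligand.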

MCF7 = assay: Antiproliferative activity against human MCF7 cells; assay type: functional
T47D [3] = assay: Downregulation of ERalpha protein level in human T47D cells at 15 uM after 48 hrs by Western blot method relative to control; assay type: functional
How it was run: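 T47D cells grown in RPMI-1640 with 10% heat-inactivated FBS at 37 °C, 5% CO2, then exposed to 15 uM for 48 h. Lysis in modified RIPA (50 mM Tris-HCl pH 7.4, 1% NP-40, protease inhibitors); protein measured by Bradford. 50 ug run on 10% SDS-PAGE, then nitrocellulose. Rabbit anti-ER-alpha (HC-20) at 4 °C overnight, HRP secondary, ECL. Densitometry normalised to beta-actin versus untreated cells; three experiments.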

[4] = Drug uptake in human T47D cell plasma membrane at 15 uM after 24 hrs by DAPI staining based confocal laser scanning microscopic method; assay type: ADME, cell membranes
[5] = Drug uptake in human T47D cell nucleus at 15 uM after 24 to 48 hrs by DAPI staining based confocal laser scanning microscopic method; assay type: ADME, subcellular
[6] = target: T2, Estrogen receptor (Homo sapiens); assay: Binding affinity to ERalpha in human T47D cells assessed as downregulation of ERalpha mRNA level at 15 uM after 482 hrs by RT-PCR assay relative to control; assay type: cell-based; details: in the assay text read “48 hrs” for “482 hrs”
How it was run: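 T47D treated with 15 µM for 48 h; total RNA extracted with TRIzol, quality checked, converted to cDNA. ER-α amplified with gene-specific primers alongside GAPDH as loading control; products run on 1.2% agarose with EtBr and quantified by densitometry, normalised to GAPDH, relative to untreated cells; three independent experiments.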

[7] = Drug uptake in human T47D cell cytosol at 15 uM after 24 hrs by DAPI staining based confocal laser scanning microscopic method; assay type: ADME, subcellular

SMILES	pIC50 (Estrogen receptor)	Activity (PBMC)	pIC50 (T47D [1])	other results
CC1CC(=O)C2=C(C1)OC1=C(C(=O)CC(C)C1)C2c1cc2ccccc2n1Cc1ccccc1 (stereo unspecified)	6.32	Non-Toxic	–	–
Cc1c(-c2ccc(O)cc2)n(Cc2ccc(OCCN3CCCCCC3)cc2)c2ccc(O)cc12 [BAZEDOXIFENE]	–	–	4.78	–
O=C1CCC2=C1C(c1cc3ccccc3n1Cc1ccccc1)C1=C(CCC1=O)O2	7.29	Non-Toxic	4.60	–
O=C1CC(c2ccccc2)CC2=C1C(c1cc3ccccc3n1Cc1ccccc1)C1=C(CC(c3ccccc3)CC1=O)O2 (stereo unspecified)	–	Non-Toxic	–	inhibition [2]: inactive
CC1(C)CC(=O)C2C(C1)Oc1ccc3ccccc3c1C2c1ccc(O)cc1 (stereo unspecified)	–	–	–	Activity (MCF7): 6.7 µg/mL
CC1(C)CCC(=O)C2=C1OC1=C(C(=O)CCC1(C)C)C2c1cc2ccccc2n1Cc1ccccc1	–	Non-Toxic	–	inhibition [2]: inactive
CC1CC(=O)C2=C(C1)OC1=C(C(=O)CCC1(C)C)C2c1cc2ccccc2n1Cc1ccccc1 (stereo unspecified)	6.45	Non-Toxic	4.68	–
CC/C(=C(\c1ccccc1)c1ccc(OCCN(C)C)cc1)c1ccccc1 [TAMOXIFEN]	–	–	–	Activity (MCF7): 10 µg/mL
CC1CC(=O)C2=C(C1)OC1=C(C(=O)CC(C)(C)C1)C2c1cc2ccccc2n1Cc1ccccc1 (stereo unspecified)	7.57	Non-Toxic	4.70	–
CC1CC(=O)C2=C(C1)OC1=C(C(=O)CCC1)C2c1cc2ccccc2n1Cc1ccccc1 (stereo unspecified)	7.78	Non-Toxic	4.75	Activity (T47D [3]): 31.06%; Drug uptake [4]: Active; Drug uptake [5]: Not Active; Activity [6]: 29.7%
CC1(C)CC(=O)C2=C(C1)OC1=C(C(=O)CC(C)(C)C1)C2c1cc2ccccc2n1Cc1ccccc1	7.22	Non-Toxic	4.61	–
CC1(C)CCC(=O)C2=C1OC1=C(C(=O)CCC1)C2c1cc2ccccc2n1Cc1ccccc1 (stereo unspecified)	7.26	Non-Toxic	4.78	Activity (T47D [3]): 32.18%; Drug uptake [5]: Not Active; Activity [6]: 54.3%; Drug uptake [7]: Active
CC1(C)CC(=O)C2=C(C1)OC1=C(C(=O)CCC1(C)C)C2c1cc2ccccc2n1Cc1ccccc1 (stereo unspecified)	6.23	Non-Toxic	4.71	–
Oc1nc(S)nc2c1C(c1cc3ccccc3n1Cc1ccccc1)c1c(O)nc(S)nc1O2	–	Non-Toxic	–	inhibition [2]: inactive
O=c1[nH]c2c(c(=O)[nH]1)C(c1cc3ccccc3n1Cc1ccccc1)c1c([nH]c(=O)[nH]c1=O)O2	7.21	Non-Toxic	4.66	–
CC1(C)CC(=O)C2=C(C1)OC1=C(C(=O)CCC1)C2c1cc2ccccc2n1Cc1ccccc1 (stereo unspecified)	7.73	Non-Toxic	4.63	–
